Source: ChEMBL document CHEMBL1649574, “Prevalence and characterization of heterogeneous vancomycin-intermediate Staphylococcus aureus isolates from 14 cities in China” (2009)

What was measured:
Assay type in all cases: functional
Staphylococcus aureus [1] = experiment: Antimicrobial activity against SCCmec type III vancomycin-intermediate Staphylococcus aureus isolate gz06040 by agar dilution method
In short: (§1)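 Agar-dilution MICs were measured on a subset of 200 blood MRSA isolates from China. Agents: oxacillin, rifampin, gentamicin, levofloxacin, erythromycin, vancomycin, teicoplanin, tigecycline, ceftobiprole and linezolid. Phenotype came from the PAP-AUC ratio of each isolate to S. aureus Mu3 (VSSA <0.9; hVISA 0.9 to 1.3; VISA ≥1.3), read on BHI agar with 0 to 8.0 mg/liter vancomycin after 48 h at 35°C.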

Staphylococcus aureus [2] = experiment: Antimicrobial activity against SCCmec type III vancomycin-intermediate Staphylococcus aureus isolate 13b16 by agar dilution method; in short: as §1
Staphylococcus aureus [3] = experiment: Antimicrobial activity against SCCmec type III vancomycin-intermediate Staphylococcus aureus isolate xa07029 by agar dilution method; in short: as §1
Staphylococcus aureus [4] = experiment: Antimicrobial activity against SCCmec type III vancomycin-intermediate Staphylococcus aureus isolate 5zjsau3 by agar dilution method; in short: as §1
Staphylococcus aureus [5] = experiment: Antimicrobial activity against vancomycin-susceptible Staphylococcus aureus by agar dilution method; in short: as §1
Staphylococcus aureus [6] = experiment: Antimicrobial activity against SCCmec type III vancomycin-intermediate Staphylococcus aureus isolate b5k3529 by agar dilution method; in short: as §1
Staphylococcus aureus [7] = experiment: Antimicrobial activity against SCCmec type II vancomycin-intermediate Staphylococcus aureus isolate 4sy39 by agar dilution method; in short: as §1
Staphylococcus aureus [8] = experiment: Antimicrobial activity against heterogeneous vancomycin-intermediate Staphylococcus aureus assessed as susceptible isolates by agar dilution method
In short: (§2)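 MICs by agar dilution for all 200 MRSA blood isolates (oxacillin, rifampin, gentamicin, levofloxacin, erythromycin, vancomycin, teicoplanin, tigecycline, ceftobiprole, linezolid). Isolates were grouped by PAP-AUC ratio against S. aureus Mu3: below 0.9 VSSA, 0.9 to 1.3 hVISA, 1.3 or more VISA.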

Staphylococcus aureus [9] = experiment: Antimicrobial activity against heterogeneous vancomycin-intermediate Staphylococcus aureus assessed as growth inhibition at 2 times MIC; design: scale not given: the % may be the effect or the level left
Staphylococcus aureus [10] = experiment: Antimicrobial activity against heterogeneous vancomycin-susceptible Staphylococcus aureus assessed as susceptible isolates by agar dilution method; in short: as §2
Staphylococcus aureus [11] = experiment: Antimicrobial activity against SCCmec type III vancomycin-intermediate Staphylococcus aureus isolate 11b091 by agar dilution method; in short: as §1
Staphylococcus aureus [12] = experiment: Antimicrobial activity against SCCmec type III vancomycin-intermediate Staphylococcus aureus isolate bd4768 by agar dilution method; in short: as §1
Staphylococcus aureus [13] = experiment: Antimicrobial activity against SCCmec type III vancomycin-intermediate Staphylococcus aureus isolate b3k5923 by agar dilution method; in short: as §1
Staphylococcus aureus [14] = experiment: Antimicrobial activity against SCCmec type II vancomycin-intermediate Staphylococcus aureus isolate 6zjsau7 by agar dilution method; in short: as §1
Staphylococcus aureus [15] = experiment: Antimicrobial activity against vancomycin-susceptible Staphylococcus aureus assessed as growth inhibition at 0.25 times MIC; design: scale not given: the % may be the effect or the level left
Staphylococcus aureus [16] = experiment: Antimicrobial activity against SCCmec type III vancomycin-intermediate Staphylococcus aureus isolate gz06051 by agar dilution method; in short: as §1
Staphylococcus aureus [17] = experiment: Antimicrobial activity against SCCmec type III vancomycin-intermediate Staphylococcus aureus isolate gs07022 by agar dilution method; in short: as §1
Staphylococcus aureus [18] = experiment: Antimicrobial activity against SCCmec type III vancomycin-intermediate Staphylococcus aureus isolate b6k1642 by agar dilution method; in short: as §1
Staphylococcus aureus [19] = experiment: Antimicrobial activity against SCCmec type III vancomycin-intermediate Staphylococcus aureus isolate zj07028 by agar dilution method; in short: as §1
Staphylococcus aureus [20] = experiment: Antimicrobial activity against SCCmec type II vancomycin-intermediate Staphylococcus aureus isolate 07b63 by agar dilution method; in short: as §1
Staphylococcus aureus [21] = experiment: Antimicrobial activity against vancomycin-susceptible Staphylococcus aureus assessed as growth inhibition at 0.5 times MIC; design: scale not given: the % may be the effect or the level left
Staphylococcus aureus [22] = experiment: Antimicrobial activity against SCCmec type III vancomycin-intermediate Staphylococcus aureus isolate b5k3578 by agar dilution method; in short: as §1
Staphylococcus aureus [23] = experiment: Antimicrobial activity against SCCmec type III vancomycin-intermediate Staphylococcus aureus isolate 15b52 by agar dilution method; in short: as §1
Staphylococcus aureus [24] = experiment: Antimicrobial activity against heterogeneous vancomycin-intermediate Staphylococcus aureus assessed as growth inhibition at 0.25 times MIC; design: scale not given: the % may be the effect or the level left
Staphylococcus aureus [25] = experiment: Antimicrobial activity against SCCmec type IV vancomycin-intermediate Staphylococcus aureus isolate 06b41 by agar dilution method; in short: as §1
Staphylococcus aureus [26] = experiment: Antimicrobial activity against vancomycin-susceptible Staphylococcus aureus assessed as growth inhibition at 2 times MIC; design: scale not given: the % may be the effect or the level left
Staphylococcus aureus [27] = experiment: Antimicrobial activity against heterogeneous vancomycin-susceptible Staphylococcus aureus assessed as intermediate isolates by agar dilution method
Staphylococcus aureus [28] = experiment: Antimicrobial activity against SCCmec type II vancomycin-intermediate Staphylococcus aureus isolate 4sy32 by agar dilution method; in short: as §1
Staphylococcus aureus [29] = experiment: Antimicrobial activity against heterogeneous vancomycin-intermediate Staphylococcus aureus assessed as growth inhibition at 0.5 times MIC; design: scale not given: the % may be the effect or the level left
Staphylococcus aureus [30] = experiment: Antimicrobial activity against SCCmec type III vancomycin-intermediate Staphylococcus aureus isolate b3k2345 by agar dilution method; in short: as §1
Staphylococcus aureus [31] = experiment: Antimicrobial activity against heterogeneous vancomycin-intermediate Staphylococcus aureus assessed as growth inhibition at 16 times MIC; design: scale not given: the % may be the effect or the level left
Staphylococcus aureus [32] = experiment: Antimicrobial activity against heterogeneous vancomycin-intermediate Staphylococcus aureus assessed as growth inhibition at 4 times MIC; design: scale not given: the % may be the effect or the level left
Staphylococcus aureus [33] = experiment: Antimicrobial activity against vancomycin-susceptible Staphylococcus aureus assessed as growth inhibition at 4 times MIC; design: scale not given: the % may be the effect or the level left
Staphylococcus aureus [34] = experiment: Antimicrobial activity against SCCmec type III vancomycin-intermediate Staphylococcus aureus isolate b6k7974 by agar dilution method; in short: as §1
Staphylococcus aureus [35] = experiment: Antimicrobial activity against SCCmec type III vancomycin-intermediate Staphylococcus aureus isolate gz07030 by agar dilution method; in short: as §1
Staphylococcus aureus [36] = experiment: Antimicrobial activity against heterogeneous vancomycin-intermediate Staphylococcus aureus assessed as growth inhibition at MIC; design: scale not given: the % may be the effect or the level left
Staphylococcus aureus [37] = experiment: Antimicrobial activity against SCCmec type III vancomycin-intermediate Staphylococcus aureus isolate b4k6307 by agar dilution method; in short: as §1
Staphylococcus aureus [38] = experiment: Antimicrobial activity against vancomycin-intermediate Staphylococcus aureus by agar dilution method; in short: as §1
Staphylococcus aureus [39] = experiment: Antimicrobial activity against heterogeneous vancomycin-intermediate Staphylococcus aureus by agar dilution method; in short: as §1
Staphylococcus aureus [40] = experiment: Antimicrobial activity against SCCmec type II vancomycin-intermediate Staphylococcus aureus isolate b2k4781 by agar dilution method; in short: as §1
Staphylococcus aureus [41] = experiment: Antimicrobial activity against vancomycin-susceptible Staphylococcus aureus assessed as growth inhibition at MIC; design: scale not given: the % may be the effect or the level left
Staphylococcus aureus [42] = experiment: Antimicrobial activity against SCCmec type III vancomycin-intermediate Staphylococcus aureus isolate sh07043 by agar dilution method; in short: as §1
Staphylococcus aureus [43] = experiment: Antimicrobial activity against vancomycin-susceptible Staphylococcus aureus assessed as growth inhibition at 0.125 times MIC; design: scale not given: the % may be the effect or the level left
Staphylococcus aureus [44] = experiment: Antimicrobial activity against vancomycin-susceptible Staphylococcus aureus assessed as growth inhibition at 16 times MIC; design: scale not given: the % may be the effect or the level left
Staphylococcus aureus [45] = experiment: Antimicrobial activity against heterogeneous vancomycin-intermediate Staphylococcus aureus assessed as intermediate isolates by agar dilution method; in short: as §2
Staphylococcus aureus [46] = experiment: Antimicrobial activity against SCCmec type II vancomycin-intermediate Staphylococcus aureus isolate sh06024 by agar dilution method; in short: as §1
Staphylococcus aureus [47] = experiment: Antimicrobial activity against heterogeneous vancomycin-intermediate Staphylococcus aureus assessed as growth inhibition at 0.125 times MIC; design: scale not given: the % may be the effect or the level left
Staphylococcus aureus [48] = experiment: Antimicrobial activity against SCCmec type III vancomycin-intermediate Staphylococcus aureus isolate b2k3421 by agar dilution method; in short: as §1

Nc1nc(/C(=N/O)C(=O)N[C@@H]2C(=O)N3C(C(=O)O)=C(/C=C4\CCN([C@@H]5CCNC5)C4=O)CS[C@H]23)ns1 [CEFTOBIPROLE]
0%: Activity (Staphylococcus aureus [24]) | Activity (Staphylococcus aureus [27]) | Activity (Staphylococcus aureus [43]) | Activity (Staphylococcus aureus [45]) | Activity (Staphylococcus aureus [47])
2 µg/mL: MIC (Staphylococcus aureus [3]) | MIC50 (Staphylococcus aureus [5]) | MIC90 (Staphylococcus aureus [5]) | MIC (Staphylococcus aureus [6]) | MIC (Staphylococcus aureus [11]) | MIC (Staphylococcus aureus [12]) | MIC (Staphylococcus aureus [13]) | MIC (Staphylococcus aureus [16]) | MIC (Staphylococcus aureus [18]) | MIC (Staphylococcus aureus [19]) | MIC (Staphylococcus aureus [22]) | MIC (Staphylococcus aureus [23]) | MIC (Staphylococcus aureus [30]) | MIC (Staphylococcus aureus [34]) | MIC (Staphylococcus aureus [35]) | MIC50 (Staphylococcus aureus [39]) | MIC90 (Staphylococcus aureus [39]) | MIC (Staphylococcus aureus [40]) | MIC (Staphylococcus aureus [42]) | MIC (Staphylococcus aureus [46]) | MIC (Staphylococcus aureus [48])
0.5 µg/mL: MIC (Staphylococcus aureus [4]) | MIC (Staphylococcus aureus [7]) | MIC (Staphylococcus aureus [28]) | MIC (Staphylococcus aureus [38])
33.3%: Activity (Staphylococcus aureus [36])
96.3%: Activity (Staphylococcus aureus [9])
27.2%: Activity (Staphylococcus aureus [41])
100%: Activity (Staphylococcus aureus [8]) | Activity (Staphylococcus aureus [10]) | Activity (Staphylococcus aureus [26]) | Activity (Staphylococcus aureus [31]) | Activity (Staphylococcus aureus [32]) | Activity (Staphylococcus aureus [33]) | Activity (Staphylococcus aureus [44])
2.31%: Activity (Staphylococcus aureus [15])
4 µg/mL: MIC (Staphylococcus aureus [14])
11.1%: Activity (Staphylococcus aureus [29])
4.62%: Activity (Staphylococcus aureus [21])
1 µg/mL: MIC (Staphylococcus aureus [1]) | MIC (Staphylococcus aureus [2]) | MIC (Staphylococcus aureus [17]) | MIC (Staphylococcus aureus [20]) | MIC (Staphylococcus aureus [25]) | MIC (Staphylococcus aureus [37])

CN(C)c1cc(NC(=O)CNC(C)(C)C)c(O)c2c1C[C@H]1C[C@H]3[C@H](N(C)C)C(O)=C(C(N)=O)C(=O)[C@@]3(O)C(O)=C1C2=O [TIGECYCLINE]
54.3%: Activity (Staphylococcus aureus [43])
0.032 µg/mL: MIC (Staphylococcus aureus [13])
44.4%: Activity (Staphylococcus aureus [47])
0.064 µg/mL: MIC (Staphylococcus aureus [30]) | MIC (Staphylococcus aureus [37])
0.25 µg/mL: MIC (Staphylococcus aureus [3]) | MIC (Staphylococcus aureus [4]) | MIC90 (Staphylococcus aureus [5]) | MIC (Staphylococcus aureus [7]) | MIC (Staphylococcus aureus [14]) | MIC (Staphylococcus aureus [16]) | MIC (Staphylococcus aureus [17]) | MIC (Staphylococcus aureus [18]) | MIC (Staphylococcus aureus [22]) | MIC (Staphylococcus aureus [23]) | MIC (Staphylococcus aureus [25]) | MIC (Staphylococcus aureus [28]) | MIC (Staphylococcus aureus [34]) | MIC (Staphylococcus aureus [38]) | MIC50 (Staphylococcus aureus [39]) | MIC90 (Staphylococcus aureus [39]) | MIC (Staphylococcus aureus [42])
0%: Activity (Staphylococcus aureus [27]) | Activity (Staphylococcus aureus [45])
92.6%: Activity (Staphylococcus aureus [24])
0.5 µg/mL: MIC (Staphylococcus aureus [19]) | MIC (Staphylococcus aureus [20])
0.125 µg/mL: MIC (Staphylococcus aureus [1]) | MIC (Staphylococcus aureus [2]) | MIC50 (Staphylococcus aureus [5]) | MIC (Staphylococcus aureus [6]) | MIC (Staphylococcus aureus [11]) | MIC (Staphylococcus aureus [12]) | MIC (Staphylococcus aureus [35]) | MIC (Staphylococcus aureus [40]) | MIC (Staphylococcus aureus [46]) | MIC (Staphylococcus aureus [48])
100%: Activity (Staphylococcus aureus [8]) | Activity (Staphylococcus aureus [9]) | Activity (Staphylococcus aureus [10]) | Activity (Staphylococcus aureus [21]) | Activity (Staphylococcus aureus [26]) | Activity (Staphylococcus aureus [29]) | Activity (Staphylococcus aureus [31]) | Activity (Staphylococcus aureus [32]) | Activity (Staphylococcus aureus [33]) | Activity (Staphylococcus aureus [36]) | Activity (Staphylococcus aureus [41]) | Activity (Staphylococcus aureus [44])
90.2%: Activity (Staphylococcus aureus [15])
